Source: PubChem
Only some compounds are listed: those with a hit (about 1.4% of all), similar ones and a draw of the others.
Rev-erbA mod – modulators of Rev-erb alpha DNA binding, primary screen, biochemical, FITC-DNA, fluorescence polarization, uHTS; AID 1259318, 2017; activity, % at 10 µM; hit rate 0.79% among 370,000; Rev-erbα–FITC-DNA binding, 90 min;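 active = activity above about 14%, limit read from the data; passing the limit was not always enough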;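 note: 0% = DMSO wells with 35 nM protein and 100% = DMSO wells with 750 nM protein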
NR2E3 ag-1 – NR2E3 agonists in two-hybrid cells, primary screen, cell-based, luminescence, CHO-S, Gal4-NCOR/VP16-NR2E3 | Photoreceptor-specific nuclear receptor (Homo sapiens), Q9Y5X4 | luciferase | inhibition of corepressor binding, % at 3.98 µM | hit rate 0.35% among 360,000 | AID 602229, 2012;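 active = inhibition above the mean of all tested compounds plus 3 SD, cut at about 70% in these data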;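 note: 0% = DMSO with NR2E3 transfected cells and 100% = cells lacking NR2E3 construct; higher means lower luciferase signal from less NR2E3 corepressor binding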
Target sequence (Q9Y5X4 whole entry, looked up, the tested form may be a part): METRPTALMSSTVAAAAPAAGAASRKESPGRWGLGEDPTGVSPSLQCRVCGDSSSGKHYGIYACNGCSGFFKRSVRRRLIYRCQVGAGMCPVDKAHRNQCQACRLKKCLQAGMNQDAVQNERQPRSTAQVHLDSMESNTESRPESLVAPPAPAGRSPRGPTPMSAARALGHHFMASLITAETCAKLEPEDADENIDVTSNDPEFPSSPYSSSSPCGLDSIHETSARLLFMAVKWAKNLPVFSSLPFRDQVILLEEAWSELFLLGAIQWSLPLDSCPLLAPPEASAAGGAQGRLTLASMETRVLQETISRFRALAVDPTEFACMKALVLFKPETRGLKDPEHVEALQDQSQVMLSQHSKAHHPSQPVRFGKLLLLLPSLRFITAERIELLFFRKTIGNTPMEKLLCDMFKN
PG9 Ab binder – binders of HIV-1 gp120 antibody PG9, primary screen, biochemical, TR-FRET; inhibition, % at 6.7 µM; hit rate 0.43% among 360,000; TR-FRET gp120-PG9 antibody binding; HIV-1 gp120 / PG9 antibody interaction; AID 624416, 2012; in the data active = inhibition above about 8.5%
NR2E3 ag-2 – inhibitors of NR2E3-RetCOR corepressor binding, primary screen, NR2E3 agonist project, biochemical, TR-FRET, GST-NR2E3, biotin-RetCOR | Photoreceptor-specific nuclear receptor (Homo sapiens), Q9Y5X4 | 1536-well | inhibition of corepressor binding, % at 4.78 µM | hit rate 0.12% among 320,000;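 active = percent inhibition above the cutoff of mean plus 3 SD of all tested compounds, set per screening campaign, cut at about 20% in these data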;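 note: 0% = DMSO wells and 100% = biotin wells as full block of FRET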
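system = GST-tagged NR2E3 plus biotinylated RetCOR corepressor | input = 1.35 nM GST-NR2E3 | also added = 7 nM biotin-RetCOR | schedule = 5 h incubation at 4 °C | measured by = TR-FRET with europium anti-GST and streptavidin-D2, 340 nm excitation | read-out = percent loss of FRET ratio relative to control wells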
Rev-erbA confirm – modulators of Rev-erb alpha DNA binding, confirmation, biochemical, FITC-DNA, fluorescence polarization, single point; hit rate 61% among 3,000; 90 min; AID 1259319, 2017; shares compounds with Rev-erbA mod; activation, % at 25 µM;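 active = activation at or above a set limit, or at least 3 SD above the negative control mean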;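 note: 0% = 35 nM protein with DMSO and 100% = 750 nM protein high control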
RORg DNA counter – modulation of RORgamma DNA binding, dose response, counter-screen for Rev-erb alpha modulator project, biochemical, fluorescence polarization, FITC-DNA | shares compounds with Rev-erbA mod | purified RORgamma protein-FITC-DNA binding | IC50, µM | hit rate 8% among 910 | AID 1259320, 2017;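 active = Compounds whose fitted half-maximal concentration for disrupting protein-DNA binding is below 10 micromolar; the record names Rev-erb in its text, so the target is in doubt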
Active calls of the source: *; i = inactive; x = no result shown.

SMILES | Rev-erbA mod | NR2E3 ag-1 | PG9 Ab binder | NR2E3 ag-2 | Rev-erbA confirm | others
Cn1ccsc1=NC(=O)c1ccccc1F | -1 | -19 | 1 | 0 | x
O=C(NCC1CCCO1)c1nn2c(C(F)(F)F)cc(-c3cc(Br)cs3)nc2c1Br (stereo not drawn) | 23* | -22 | 0 | 0 | -4
CC(=O)O[C@]1(C(C)=O)CCC2C3C=C(Cl)C4=CC(=O)CC[C@]4(C)C3CC[C@@]21C (stereo partly drawn) | 4 | x | x | x | x
CCc1ccc(-c2cc(C(F)(F)F)n3nc(C(=O)Nc4cnn(Cc5ccccc5C)c4)cc3n2)s1 | 37* | -11 | 0 | 0 | 13
CCOC(=O)c1sc2nc(C)nc(Nc3ccc(OC)cc3)c2c1C | 31* | -10 | 2 | -2 | 13
COc1ccc(-c2cc(C3CCN(c4cc(Cl)nc(N)n4)CC3)[nH]n2)cc1 | 0 | 26 | -2 | 2 | x
COc1cc2ccccc2cc1C(=O)Nc1ccc(Cl)cn1 | 31* | -42 | 0 | 2 | 17
CN(CC(=O)Nc1ccc(F)c(F)c1F)C(=O)CCc1nc2sc3c(c2c(=O)[nH]1)CCCC3 | 19* | 1 | 0 | -2 | 17
CN(C)/C=C/c1oc2ccc(O)cc2c1[N+](=O)[O-] | 37* | -39 | -27 | -12 | 17
Cc1ccc(S(=O)(=O)N2[C@@H](c3ccccc3)C(C(=O)O)=CC[C@H]2c2ccc(Cl)c(Cl)c2)cc1 | 0 | 18 | 0 | 1 | x
CCC(C)(C)c1ccc(OCCCC[n+]2cccc(C)c2C)c(C(C)(C)CC)c1 | 42* | 4 | -1 | -3 | 43*
COc1ccc(NC(=O)c2oc3cc(C)c(C)cc3c2C)c(OC)c1 | 21* | 6 | -1 | 2 | 4
COc1ccc(-c2cc3c(=O)n(CC(=O)NCc4ccc(Cl)cc4)ncn3n2)cc1 | 21* | -20 | 0 | -1 | 5
COc1cccc(-c2cc(=O)c3cc(NC(=O)c4ccccc4)ccc3[nH]2)c1 | 26* | 0 | -14 | -6 | 10
N#Cc1cccc(NC(=O)COC(=O)c2ccccc2Sc2ccccc2C#N)c1 | 37* | -107 | -2 | -1 | 21*
CCc1cc2cc3c(cc2nc1SCC(=O)Nc1nnc(C)s1)OCCO3 | 60* | -8 | 2 | 2 | 41* | RORg DNA counter=>40
COc1ccc(NC(=O)CCCn2c(=S)[nH]c3ccccc3c2=O)cc1 | 6 | -43 | -1 | 2 | x
CC1CCc2sc(C(=O)Nc3nnc(SCc4ccc(F)cc4)s3)cc2C1 (stereo not drawn) | 30* | -42 | 8 | 2 | 17
CCc1ccc(S(=O)(=O)ON2C(=O)c3ccccc3C2=O)cc1 | 5 | -6 | 1 | x | x
COc1ccc(OC)c(N=Cc2c(O)c3ccccc3oc2=O)c1 | -3 | -33 | -3 | 5 | x
O=S(=O)(c1ccccc1)c1cnn2c(C(F)(F)F)cc(-c3ccc(F)cc3)nc12 | 24* | 3 | -1 | 5 | -7
O=C1CCCN1c1ccc(S(=O)(=O)Nc2cccnc2)cc1 | 3 | -7 | -1 | 3 | x
COc1cc2c(cc1NC(=O)CN1CCN(S(=O)(=O)c3ccc(C)cc3)CC1)oc1ccccc12 | 27* | 12 | -1 | 5 | 19*
COc1ccc(OCC(=O)Nc2cccc(-c3nc4ccccc4o3)c2)cc1 | 26* | -128 | 6 | -1 | 16
CCOC(=O)c1cc2sc(C)cc2n1CC(=O)N1CCc2ccccc21 | 22* | -14 | -1 | -2 | 24*
SMILES | Rev-erbA mod | NR2E3 ag-1 | PG9 Ab binder | NR2E3 ag-2 | Rev-erbA confirm | others
CC(=O)CC[C@H]1CC[C@]2(CCCN(S(C)(=O)=O)C2)O1 | 5 | x | x | x | x
COc1cccc(OCC(C)CN2CCC(C(O)(c3ccccc3)c3ccccc3)CC2)c1 (stereo not drawn) | 11 | x | x | x | x
O=C(CCn1nnc2ccccc21)N1CCN(c2ccccc2F)CC1 | -10 | x | x | x | x
O=C(c1ccc(CSc2nc3ccncc3[nH]2)cc1)N1CCCCCC1 | -2 | -71 | -3 | 1 | x
COc1ccc(N2CCN(C(=O)c3ccc(Cn4c(=S)[nH]c5ccc(N6CCOCC6)cc5c4=O)cc3)CC2)cc1 | 42* | -44 | 0 | -2 | 12
C=CCN(CC#CC(=C)C)Cc1ccccc1 | 1 | x | x | x | x
c1ccc(Nc2nc(-c3ccncc3)nc3ccccc23)cc1 | 30* | 0 | -1 | 2 | 23*
CN1C2=N[C@@H](c3cccc(C(F)(F)F)c3)CC(=O)N2/C(=C\c2ccccc2)[C@H]1c1ccccc1 | -10 | x | x | x | x
Cn1c2ccccc2c2cc(C(=O)OCC(=O)N3CC(=O)Nc4ccccc43)sc21 | 74* | -14 | 2 | 2 | 62*
COCCNC(=O)c1c[nH]c2ccc(S(=O)(=O)N3CCc4ccccc43)cc2c1=O | -1 | -11 | 0 | -1 | x
CCCCCCCCN1C(=O)[C@@H](CC(=O)NCCCOCCCC)C[C@@]2(C(=O)OC)C1=C[C@H](COCc1ccccc1)O[C@@H]2C | -2 | x | x | x | x
O=C(NN1C(=O)/C(=C/c2ccc(O)cc2)SC1=S)c1cccc(O)c1 | 27* | -21 | -3 | 3 | 16
COc1ccc(NC(=O)CN2C(=O)C(c3ccccc3)=NC23CCCCCC3)cc1 | -1 | -32 | -3 | 1 | x
Cc1ccc(-c2c(C)sc(=NC(=O)c3ccco3)n2C)cc1 | 37* | -142 | 1 | 5 | 16*
N#Cc1c(NC(=O)CSc2ncn[nH]2)sc2c1CCCCC2 | -3 | 46 | -2 | 2 | x
CC(=O)c1ccc(Nc2nc(C(N)CCc3ccccc3)cs2)cc1 (stereo not drawn) | 3 | -3 | 1 | x | x
CN1Cc2nnn(Cc3ccccc3)c2-c2cc(N3CCCCC3)ccc2S1(=O)=O | 1 | x | x | x | x
COC(=O)c1cc(-c2cc3ccccc3s2)c(=O)n2c1CCC2 | 58* | x | x | x | 40* | RORg DNA counter=>40
N#Cc1ccc(Oc2ccc(-c3cnc4ccccc4n3)cc2)cc1C#N | 51* | -29 | 0 | -3 | 30*
CCOC(=O)c1ccc(N/C=C\C(=O)c2cccc(OC)c2)cc1 | 27* | -45 | 2 | 2 | 5
Cc1cc(N2C(=O)C(O)=C(C(=O)c3cc4ccccc4o3)C2c2ccc([N+](=O)[O-])cc2)no1 (stereo not drawn) | -5 | 18 | -3 | -1 | x
